Only some compounds are listed: those with a hit (about 3.3% of all), similar ones and a draw of the others.
DENV2 CPE: inhibitors of DENV2 cytopathic effect, primary screen, cell-based, plate reader, single concentration; DENV2-infected cells, cytopathic effect rescue; CPE inhibition, % at 9.99 µM; actives 1.7% (n = 350,000); AID 651640, 2012; in the data active = CPE inhibition above about 20%, passing the limit was not always enough; inconclusive = no clear call, values can overlap the other calls; tested in BHK-21 cells;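 also: 0% = median of neutral control wells and 100% = median of positive control wells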
XiGFP reactiv: activators of inactive X chromosome reactivation, primary screen, imaging, XiGFP fibroblasts, GFP high-content imaging, set 2; XiGFP mouse fibroblasts, % GFP-positive cells imaging, 3 d; cells co-treated with 5-aza-dC sensitizer; scaled so ellipticine positive control = 100%; activation, % at 7.58 µM; actives 0.055% (n = 360,000);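 active = mean normalized replicate activation at least 10% and every replicate at or above 10%; inconclusive = only one of the two criteria met; inactive = mean below 10% and not all replicates reach 10%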;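 also: 0% = median of on-plate neutral control wells and 100% = ellipticine 6 µM median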
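System: XiGFP fibroblasts, SV40-immortalized. Medium: DMEM plus 5-aza-dC sensitizer. Doses: single point. Timing: 3 d treatment, 15 min room-temperature fixation. Control set: ellipticine 6 µM.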
E-sel inducer: E-selectin induction in HUVECs, primary screen, imaging, HUVEC, immunofluorescence imaging, single point. P16581. normalized: neutral wells 0, TNF-alpha wells 100. activation, % at 7.58 µM. actives 0.37% (n = 260,000);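 active = mean E-selectin-positive cell signal at least 10% of the positive control, reached in at least 60% of replicates, without over 20% cell loss; inconclusive = no rule given, readout overlaps actives, possibly toxicity-flagged; inactive = the rest, including those meeting only one limit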
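Read-out: % PE-positive cells | Test system: HUVEC | Doses: One compound dose added by pin transfer | Buffer or medium: EGM-2 over gelatin coat | Signal: Immunofluorescence imaging | Benchmarks: TNF-alpha, DMSO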
PglD inh: C. jejuni PglD acetyltransferase inhibitors, primary screen, biochemical, DTNB colorimetric, single point; UDP-N-acetylbacillosamine N-acetyltransferase PglD (Campylobacter jejuni); purified PglD enzyme, DTNB colorimetric CoA detection; inhibition, % at 12.5 µM; actives 0.098% (n = 360,000); in the data active = inhibition above about 16%, passing the limit was not always enough; inconclusive = no clear call, values can overlap the other calls
C2C12 statin: suppressors of statin myotoxicity in C2C12 myotubes, primary screen, cell-based, single point, plate reader; rescue of ATP level, % at 7.49 µM; AID 602340, 2012; C2C12 myotubes + simvastatin, ATP luminescence, 48 h; scaled: DMSO 0, geranylgeraniol control 100; actives 0.78% (n = 330,000);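 active = mean ATP rescue above about 67%, or every replicate alone reaching that limit, limit read from the data, passing the limit was not always enough; inconclusive = no clear call, values can overlap the other calls; inactive = mean under the limit and some replicate under it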;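 also: myotubes were challenged with 10 µM simvastatin during compound exposure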
FGF22 binding: binders of human FGF22 protein, primary screen, FGF22 synaptogenesis inhibitor project, biophysical, thermal shift, single point; recombinant FGF22 thermal shift, SYPRO orange fluorescence; percent of sucrose octasulfate shift, DMSO zero; activity (Tm shift, normalised), % at 9.99 µM; actives 1.5% (n = 340,000);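 active = mean Tm shift, scaled 0 neutral to 100 positive control, at about 1.3% or above, every replicate too, limit read from the data; inconclusive = no clear call, values can overlap the other calls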
Target sequence (Q9HCT0 whole entry, looked up): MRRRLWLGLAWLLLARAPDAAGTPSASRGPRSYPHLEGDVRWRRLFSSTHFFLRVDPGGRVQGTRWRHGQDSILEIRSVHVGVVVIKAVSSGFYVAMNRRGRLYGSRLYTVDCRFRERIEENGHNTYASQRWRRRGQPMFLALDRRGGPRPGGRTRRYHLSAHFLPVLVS
* hit, by the source's call.

For CCOCCCNc1nc2c(-c3ccccc3)nnn2c2ccccc12 the results were DENV2 CPE -5, XiGFP reactiv 0, E-sel inducer 1, PglD inh 7, C2C12 statin 88* and FGF22 binding 0.
`C[C@@H]1CN([C@@H](C)CO)C(=O)Cc2cc(NC(=O)Nc3cccc4ccccc34)ccc2O[C@@H]1CN(C)C(=O)Nc1cccc2ccccc12` gave DENV2 CPE -4, XiGFP reactiv 0, E-sel inducer 1, PglD inh 1, C2C12 statin 1 and FGF22 binding 0.
C[C@@H]1CN([C@@H](C)CO)C(=O)Cc2cc(NC(=O)Nc3ccc(F)cc3)ccc2O[C@@H]1CN(C)C(=O)Nc1cccc2ccccc12 was read as DENV2 CPE 41*, XiGFP reactiv 0, E-sel inducer 0, PglD inh 1, C2C12 statin 24 and FGF22 binding 1.
COc1ccc(CC(C)N2CCN(Cc3ccccc3)CC2)c(OC)c1 (stereo not given) was read as DENV2 CPE 2, PglD inh -3, C2C12 statin 96* and FGF22 binding 0.
Screening Cc1nn(C)cc1NC(=O)C[C@@H]1CC[C@H]2[C@@H](COc3ccc(NC(=O)Nc4cccc(Cl)c4)cc3C(=O)N2C)O1 returned DENV2 CPE -4, XiGFP reactiv 0, E-sel inducer 0, PglD inh -2, C2C12 statin -31 and FGF22 binding 0.
`O=C1CC(c2ccccc2)CC(O)=C1C=Nc1ccccc1O` (stereo not given) gave DENV2 CPE -5, XiGFP reactiv 0, E-sel inducer 1 and FGF22 binding 0.
`O=C(Nc1ccc(O)cc1C(=O)O)c1ccc2c(c1)C(=O)N(Cc1ccco1)C2=O` gave PglD inh 4 and C2C12 statin -17.
`O=C(CN1CCOCC1)N[C@H]1CC[C@H](CCNS(=O)(=O)c2ccccc2F)O[C@H]1CO` gave DENV2 CPE 5, XiGFP reactiv 1, E-sel inducer -1, PglD inh -5, C2C12 statin 10 and FGF22 binding 0.
CO[C@H](CN(C)S(=O)(=O)c1ccc(C)cc1)[C@@H](C)CN(C(=O)Nc1ccccc1F)[C@@H](C)CO was read as DENV2 CPE 7, XiGFP reactiv 0, E-sel inducer 0, PglD inh 0, C2C12 statin 7 and FGF22 binding 0.
O=C(c1ccc(F)cc1)N1CC(=O)N2[C@H](C1)[C@H](c1ccc(-c3ccccc3F)cc1)[C@@H]2CO was read as DENV2 CPE 26*, XiGFP reactiv 0 and E-sel inducer 1.
`C[C@@H]1CN([C@@H](C)CO)C(=O)c2cc(NS(=O)(=O)c3cccs3)ccc2O[C@@H](C)CCCCO[C@@H]1CN(C)Cc1ccc(C(F)(F)F)cc1` gave DENV2 CPE -1, XiGFP reactiv 0, E-sel inducer 0, PglD inh -3, C2C12 statin 116* and FGF22 binding 0.
Screening COc1ccccc1-c1cnc2c(c1)C(=O)N([C@H](C)CO)C[C@H](C)[C@H](CN(C)Cc1ccc(F)cc1)O2 returned DENV2 CPE 10, XiGFP reactiv -1, E-sel inducer 0, PglD inh 2, C2C12 statin 33 and FGF22 binding 0.
`COc1ccc(S(=O)(=O)N(C)C[C@@H]2Oc3ccc(NC(=O)Nc4ccccc4)cc3C(=O)N([C@@H](C)CO)C[C@H]2C)cc1` gave DENV2 CPE 35*, XiGFP reactiv 0, E-sel inducer 0, PglD inh -4, C2C12 statin -3 and FGF22 binding 0.
O=C(c1cccc(F)c1)N1C[C@H]2[C@@H](c3ccccc31)[C@H](CO)N2C(=O)c1cccc(F)c1 was read as DENV2 CPE -9, XiGFP reactiv 0, E-sel inducer 0, PglD inh 5, C2C12 statin 3 and FGF22 binding 1.

Source: PubChem BioAssay (Broad Institute)
